Results on 10 compounds are retold here after ChEMBL document CHEMBL1153749, “Flavonoids from the heartwood of the Thai medicinal plant Dalbergia parviflora and their effects on estrogenic-responsive human breast cancer cells” (2009).

Holding throughout (type): functional
Experiment [1] has as its system T47D. As to the kind of experiment: Estrogenic activity in human T47D cells assessed as drug level causing stimulation of cell proliferation equivalent to 10 pM estradiol after 96 hrs by alamar blue assay. The method, boiled down: (§1)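 Cells seeded at 10^4 per well in phenol red-free RPMI with 5% DCC-treated FBS. Compounds added in DMSO (vehicle control 1% DMSO) for 96 h at 37 °C, 5% CO2, with serial estradiol dilutions run alongside. Alamar Blue for 3 h, fluorescence ex 530/em 590 nm. Estradiol-equivalent concentration fitted by linear regression from at least five concentrations in quadruplicate.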
On the technique in general: Alamar Blue is a resazurin reagent that responds to reducing activity.

In experiment [2] the test system is MCF7. As to the kind of experiment: Estrogenic activity in human MCF7 cells assessed as drug level causing stimulation of cell proliferation equivalent to 100 pM estradiol after 96 hrs by alamar blue assay. The method, boiled down:
as §1

In experiment [3] the test system is T47D. As to the kind of experiment: Estrogenic activity in human T47D cells assessed as drug level causing stimulation of cell proliferation equivalent to 100 pM estradiol after 96 hrs by alamar blue assay. In outline: as §1
Experiment [4] deals with MCF7. As to the kind of experiment: Estrogenic activity in human MCF7 cells assessed as drug level causing stimulation of cell proliferation equivalent to 10 pM estradiol after 96 hrs by alamar blue assay. In outline: as §1
Experiment [5] has as its system MCF7. As to the kind of experiment: Estrogenic activity in luciferase transfected human MCF7 cells assessed as drug level causing stimulation of cell proliferation equivalent to 10 pM estradiol by luciferase reporter gene assay. The method, boiled down:
(§2)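 Reporter assay in MCF-7 or T47D cells transiently transfected with luciferase. Compounds tested from 0.01 to 10 µM. Luciferase induction is expressed as the compound concentration equivalent to the 10 or 100 pM estradiol response. Values come from linear regression over at least five concentrations in quadruplicate.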
(In general: In a reporter assay the amount or activity of a reporter protein is the signal.)

Experiment [6] deals with MCF7. As to the kind of experiment: Estrogenic activity in luciferase transfected human MCF7 cells assessed as drug level causing stimulation of cell proliferation equivalent to 100 pM estradiol by luciferase reporter gene assay. In outline: as §2
Experiment [7] deals with T47D. As to the kind of experiment: Estrogenic activity in luciferase transfected human T47D cells assessed as drug level causing stimulation of cell proliferation equivalent to 10 pM estradiol by luciferase reporter gene assay. The method, boiled down: as §2
For experiment [8], the system named is T47D. As to the kind of experiment: Estrogenic activity in luciferase transfected human T47D cells assessed as drug level causing stimulation of cell proliferation equivalent to 100 pM estradiol by luciferase reporter gene assay. In outline: as §2

Structures are written as SMILES.

In the case of `COc1ccc(-c2coc3cc(O)cc(O)c3c2=O)c(OC)c1O` [KHRINONE C], the Activity in experiment [1] was 0.2 µM; in experiment [2], 93.3 µM; in experiment [3] it was 8.6 µM; in experiment [4], 4.5 µM; in experiment [5] it was above 100 µM; in experiment [6], above 100 µM. In addition, the Activity in experiment [7] stood at 0.2 µM; in experiment [8], 2 µM.
Turning to `COc1cc2c(cc1-c1coc3cc(O)cc(O)c3c1=O)OCO2` [KHRINONE D], the Activity in experiment [1] was 0.01 µM; in experiment [2] it was 4.2 µM; in experiment [3] it was above 100 µM; in experiment [4], 1.8 µM; in experiment [5], 0.01 µM; in experiment [6], 0.6 µM. Also, the Activity in experiment [7] was 5.3 µM; in experiment [8], above 100 µM.
Turning to `COc1ccc(-c2coc3cc(O)ccc3c2=O)c(OC)c1O` [KHRINONE E], the Activity in experiment [1] is above 100 µM; in experiment [2], above 100 µM; in experiment [3], above 100 µM; in experiment [4], 4.7 µM; in experiment [5], 5.9 µM; in experiment [6], above 100 µM. Besides, the Activity in experiment [7] and in experiment [8] was above 100 µM throughout.
Regarding `O=C1C[C@@H](c2ccc(O)cc2)Oc2cc(O)ccc21` [LIQUIRTIGENIN], the Activity in experiment [1] is 0.64 µM; in experiment [2], 0.65 µM; in experiment [3], above 100 µM; in experiment [4], 0.1 µM; in experiment [5] it was 0.01 µM; in experiment [6], 0.01 µM. The Activity in experiment [7] is 0.01 µM; in experiment [8] it was 5.9 µM.
As to `O=C1C[C@@H](c2ccc(O)cc2)Oc2cc(O)cc(O)c21` [NARINGENIN], the Activity in experiment [1] was 0.09 µM; in experiment [2], 0.7 µM; in experiment [3] it was 1.6 µM; in experiment [4] it was 0.2 µM; in experiment [5], 1.7 µM; in experiment [6], 2.6 µM. For the same compound, the Activity amounted to 0.01 µM in experiment [7] and 5.8 µM in experiment [8].
For `O=C1C[C@@H](c2ccccc2)Oc2cc(O)cc(O)c21` [PINOCEMBRIN], the Activity was 7.6 µM in experiment [1]; above 100 µM in experiment [2]; above 100 µM in experiment [3]; 17 µM in experiment [4]; above 100 µM in experiment [5]; above 100 µM in experiment [6]. The Activity in experiment [7] and in experiment [8] was above 100 µM each time.
For the compound `COc1ccc(-c2coc3cc(O)cc(O)c3c2=O)cc1O` [PRATENSEIN], the Activity was 6.4 µM in experiment [1]; 50.4 µM in experiment [2]; above 100 µM in experiment [3]; 4.5 µM in experiment [4]; above 100 µM in experiment [5]; above 100 µM in experiment [6]. Further, the Activity in experiment [7] and in experiment [8] was above 100 µM throughout.
Consider `COc1c(O)cc2occ(-c3ccc(O)cc3)c(=O)c2c1O` [TECTORIGENIN], for which the Activity in experiment [1] is 0.3 µM; in experiment [2], 2.7 µM; in experiment [3] it was 6.9 µM; in experiment [4] it was 0.5 µM; in experiment [5], above 100 µM; in experiment [6] it was above 100 µM. In addition, the Activity in experiment [7] is 1.4 µM; in experiment [8], 2.2 µM.
In the case of `COc1cc(O)ccc1-c1coc2cc(O)cc(O)c2c1=O` [THERALIN], the Activity in experiment [1] was 1.7 µM; in experiment [2] it was above 100 µM; in experiment [3], above 100 µM; in experiment [4], 0.6 µM; in experiment [5] it was 0.01 µM; in experiment [6], 0.4 µM. Further, the Activity in experiment [7] and in experiment [8] was above 100 µM in each case.
In the case of `COc1cc(O)ccc1C/C=C/c1ccc(O)cc1` [XENOGNOSIN], the Activity in experiment [1] is 0.7 µM; in experiment [2] it was 4.6 µM; in experiment [3], above 100 µM; in experiment [4] it was 0.1 µM; in experiment [5] it was above 100 µM; in experiment [6] it was above 100 µM. Also, the Activity in experiment [7] was found to be 0.01 µM; in experiment [8], 5.7 µM.
